# Data published in ChEMBL document CHEMBL1124572, “Synthesis and biological activity of novel carbacyclins having bicyclic substituents on the omega-chain” (J Med Chem, 1989).
# Active and inactive are the calls of the source. The calls are words filed in the database; no cut-off is given here.
# Tests used:
# Rattus norvegicus [1] = organism: Rattus norvegicus; test: Relative potency for hypotension in rats; assay type: functional
# [2] = Ratio of relative potencies of antiaggregation/ hypotension to that of PGI-2 Na in rats
# [3] = Ratio of relative potencies of organ protection/ hypotension to that of PGE-2 in rats; assay type: functional
# How it was run: (§1)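 Relative potencies were calculated against PGE2 from the rat oral ED50 for ethanol-induced gastric lesions and the iv MBP15 hypotension dose. The ratio is organ-protective relative potency divided by hypotensive relative potency, with PGE2 set to 1.0.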
# Rattus norvegicus [4] = organism: Rattus norvegicus; test: Relative potency for organ protection in rats; assay type: functional; how it was run: as §1
# Rattus norvegicus [5] = organism: Rattus norvegicus; test: Relative potency for antiaggregation; assay type: functional
# How it was run: (§2)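 Antiaggregation relative potency was calculated against PGI2 from the IC50 for collagen-induced (5 μg/mL) aggregation of citrated rat blood, measured at 37 °C.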
# Rattus norvegicus [6] = organism: Rattus norvegicus; test: Antiaggregatory activity is expressed as dose that inhibit rat platelet aggregation induced by collagen by 50% of that of the control; assay type: functional
# How it was run: (§3)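 Male Wistar rats (250–350 g) under ether anesthesia were bled from the abdominal aorta into 0.1 volume 3.13% sodium citrate. Aggregation was induced by collagen (final 5 μg/mL) and read in an aggregometer at 37 °C with stirring. The IC50 is the concentration inhibiting aggregation by 50% versus control, derived by linear regression from three dose groups of five or six animals (mean ± SEM).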
# Rattus norvegicus [7] = test: Dose that reduces mean blood pressure by 15 mmHg (peak effect) in rat administered intravenously; assay type: functional
# How it was run: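 Male Wistar rats (200–300 g) were anesthetized with urethane. Compound was given iv via the femoral vein, and blood pressure was recorded by transducer through a femoral artery catheter. MBP15 is the dose lowering mean blood pressure by 15 mmHg at peak effect, derived by linear regression from three dose groups of five or six animals (mean ± SEM).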
# Rattus norvegicus [8] = test: Inhibition of ethanol induced gastric lesions in the rat following p.o. administration.; assay type: functional; conditions: Stomach, po
# How it was run: (§4)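 Male Sprague-Dawley rats (200–300 g) were fasted 24 h and dosed orally at 2 mL/kg, 30 min before 1 mL of 100% ethanol per rat. Animals were killed 1 h later, and stomachs were formalin-fixed, opened along the greater curvature and examined for lesions. ED50 is the dose giving 50% lesion inhibition versus control, derived by linear regression from three dose groups of eight rats each.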
# Rattus norvegicus [9] = organism: Rattus norvegicus; test: Relative potency for antiaggregation in rats; assay type: functional; how it was run: as §2
# Rattus norvegicus [10] = test: Inhibition of ethanol induced gastric lesions in the rat following p.o. administration; No effect.; assay type: functional, organism-based; conditions: Stomach; how it was run: as §4
# Rattus norvegicus [11] = test: Organ-protective activity is expressed as dose that inhibits 50 percent of ethanol-induced gastric lesions of control orally in rat; No effect; assay type: functional, organism-based; conditions: Stomach; how it was run: as §4
# Rattus norvegicus [12] = organism: Rattus norvegicus; test: Relative potency for hypotension; assay type: functional
# Rattus norvegicus [13] = organism: Rattus norvegicus; test: Relative potency for organ protection; assay type: functional; how it was run: as §1
# Rattus norvegicus [14] = organism: Rattus norvegicus; test: Antiaggregatory activity is expressed as dose that inhibit rat platelet aggregation induced by collagen by 50% of that of the control; No effect; assay type: functional; how it was run: as §3
Compound,IC50 (Rattus norvegicus [6]) [µg/mL],Dose lowering mean blood pressure by 15 mmHg (Rattus norvegicus [7]) [µg/kg],ED50 (Rattus norvegicus [8]) [mg/kg],further results
O=C(O)CCC/C=C1\CC2C[C@@H](O)[C@H](C#C[C@@H](O)C3Cc4ccccc4C3)C2C1 (some centres not stated),0.0082,1.3,0.0017,Relative potency (Rattus norvegicus [1]): 0.9; Ratio [2]: 1.8; Ratio [3]: 21.8; Relative potency (Rattus norvegicus [4]): 20.1; Relative potency (Rattus norvegicus [5]): 0.42
O=C(O)COC/C=C1\CC2C[C@@H](O)[C@H](/C=C/[C@@H](O)C3Cc4ccccc4C3)C2C1 (some centres not stated),0.0153,3.8,0.0675,Relative potency (Rattus norvegicus [1]): 0.08; Relative potency (Rattus norvegicus [9]): 0.23
O=C(O)CCC/C=C1\CC2C[C@@H](O)[C@H](/C=C/[C@@H](O)C3COC4CCCCC4O3)C2C1 (some centres not stated),> 1,13.5,0.256,
COc1ccc2c(c1)OCC([C@H](O)/C=C/[C@@H]1C3C/C(=C/COCC(=O)O)CC3C[C@H]1O)O2 (some centres not stated),> 1,6.2,,ED50 (Rattus norvegicus [10]): No effect
CC1([C@H](O)/C=C/[C@@H]2C3CC(CCOCC(=O)O)=C[C@H]3C[C@H]2O)Cc2ccccc2C1 (some centres not stated),0.0692,2,0.006,
O=C(O)CCC/C=C1\CC2C[C@@H](O)[C@H](/C=C/[C@@H](O)C3Cc4ccccc4C3)C2C1 (some centres not stated),0.0204,4.3,0.0562,Relative potency (Rattus norvegicus [1]): 0.07; Relative potency (Rattus norvegicus [9]): 0.17; Ratio [2]: 2.4
COc1ccc2c(c1)CC([C@H](O)/C=C/[C@@H]1C3C/C(=C/CCCC(=O)O)CC3C[C@H]1O)C2 (some centres not stated),0.0705,6,0.0143,
NC(=O)CCC/C=C1\CC2C[C@@H](O)[C@H](/C=C/[C@@H](O)C3Cc4ccccc4C3)C2C1 (some centres not stated),0.0537,97.7,0.113,
O=C(O)COC/C=C1\CC2C[C@@H](O)[C@H](/C=C/[C@@H](O)C3COc4ccccc4O3)C2C1 (some centres not stated),0.582,2.5,0.113,
OCCCC/C=C1\CC2C[C@@H](O)[C@H](/C=C/[C@@H](O)C3Cc4ccccc4C3)C2C1 (some centres not stated),> 1,>100,0.0536,
O=C(O)CCC/C=C1\CC2C[C@@H](O)[C@H](/C=C/[C@@H](O)C3Cc4ccc([N+](=O)[O-])cc4C3)C2C1 (some centres not stated),0.15,8.5,0.14,
O=C(O)COCCC1=C[C@H]2C[C@@H](O)[C@H](/C=C/[C@@H](O)C3Cc4ccccc4C3)C2C1 (some centres not stated),0.0567,2.2,0.0274,
O=C(O)CCC/C=C1\CC2C[C@@H](O)[C@H](/C=C/[C@@H](O)c3ccc4c(c3)CCC4)C2C1 (some centres not stated),> 1,>100,,ED50 (Rattus norvegicus [10]): No effect
O=C(O)CCC/C=C1\CC2C[C@@H](O)[C@H](/C=C/[C@@H](O)c3ccc4c(c3)OCCO4)C2C1 (some centres not stated),> 1,>100,> 0.3,
O=C(O)COCCC1=C[C@H]2C[C@@H](O)[C@H](/C=C/[C@@H](O)C3COc4ccccc4O3)C2C1 (some centres not stated),0.0531,1.7,0.0085,
O=C(O)CCC/C=C1\CC2C[C@@H](O)[C@H](/C=C/[C@@H](O)C3Cc4ccc(Cl)cc4C3)C2C1 (some centres not stated),0.407,>100,> 0.3,
CCCCC[C@H](O)/C=C/[C@H]1[C@H](O)CC(=O)[C@@H]1C/C=C\CCCC(=O)O [DINOPROSTONE],,1.2,0.0341,Relative potency (Rattus norvegicus [13]): 1; IC50 (Rattus norvegicus [14]): Not Active; Relative potency (Rattus norvegicus [12]): 1
O=C(O)CCC/C=C1\CC2C[C@@H](O)[C@H](CC[C@@H](O)C3Cc4ccccc4C3)C2C1 (some centres not stated),0.0764,35,,ED50 (Rattus norvegicus [10]): No effect
CC1([C@H](O)/C=C/[C@@H]2C3C/C(=C/COCC(=O)O)CC3C[C@H]2O)Cc2ccccc2C1 (some centres not stated),0.118,7.6,0.0397,
COc1ccc2c(c1)OCC([C@H](O)/C=C/[C@@H]1C3C/C(=C/CCCC(=O)O)CC3C[C@H]1O)O2 (some centres not stated),0.355,3.5,0.0021,Relative potency (Rattus norvegicus [1]): 0.3; Ratio [3]: 47.6; Relative potency (Rattus norvegicus [4]): 16.2

# More lines, main results first:
IC50 (Rattus norvegicus [6]) [µg/mL],Compound,Dose lowering mean blood pressure by 15 mmHg (Rattus norvegicus [7]) [µg/kg],ED50 (Rattus norvegicus [8]) [mg/kg],further results
0.0302,CC1([C@H](O)/C=C/[C@@H]2C3C/C(=C/CCCC(=O)O)CC3C[C@H]2O)Cc2ccccc2C1 (some centres not stated),5.3,0.0452,
> 1,O=C(O)CCC/C=C1\CC2C[C@@H](O)[C@H](/C=C/[C@@H](O)c3ccc4c(c3)OCO4)C2C1 (some centres not stated),>100,,ED50 (Rattus norvegicus [10]): No effect
0.647,Cc1ccc2c(c1)OCC([C@H](O)/C=C/[C@@H]1C3C/C(=C/CCCC(=O)O)CC3C[C@H]1O)O2 (some centres not stated),13,0.11,
0.221,CC1([C@H](O)/C=C/[C@@H]2C3C/C(=C/CCCC(=O)O)CC3C[C@H]2O)COc2ccccc2O1 (some centres not stated),3.6,0.0142,
> 1,O=C(O)CCC/C=C1\CC2C[C@@H](O)[C@H](/C=C/[C@@H](O)C3CCc4ccccc43)C2C1 (some centres not stated),>100,,ED50 (Rattus norvegicus [10]): No effect
0.0034,CCCCC[C@H](O)/C=C/[C@@H]1[C@H]2C/C(=C/CCCC(=O)[O-])O[C@H]2C[C@H]1O.[Na+] [EPOPROSTENOL SODIUM],0.3,,ED50 (Rattus norvegicus [11]): inactive; Relative potency (Rattus norvegicus [5]): 1; Relative potency (Rattus norvegicus [12]): 1
0.324,O=C(O)CCC/C=C1\CC2C[C@@H](O)[C@H](/C=C/[C@@H](O)CC3COc4ccccc4O3)C2C1 (some centres not stated),44,> 0.3,
0.324,O=C(O)CCC/C=C1\CC2C[C@@H](O)[C@H](/C=C/[C@@H](O)C3COc4ccccc4O3)C2C1 (some centres not stated),2,0.0045,Relative potency (Rattus norvegicus [1]): 0.6; Ratio [3]: 12.7; Relative potency (Rattus norvegicus [4]): 7.6
> 1,CC(C)c1cccc2c(CC[C@H](O)/C=C/[C@@H]3C4C/C(=C/CCCC(=O)O)CC4C[C@H]3O)ccc-2c1 (some centres not stated),>100,,ED50 (Rattus norvegicus [10]): No effect
